The source of these data is ChEMBL document CHEMBL1148795 (J Med Chem, 2007).

Activity calls are given as the source filed them. The rule behind the calls is not given here.

The nature of data set [1]: Metabolic stability in rat plasma. It counts as ADME, cell-free. A digest of the protocol: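 Compounds were incubated in reconstituted rat plasma (two lots, checked with a control compound), with 1,1-diphenylethylene as internal standard. Aliquot supernatants were analysed by HPLC with UV detection. Half-lives came from regression fits of concentration versus time and were averaged over at least two replicates.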

Data set [2] concerns the target Human immunodeficiency virus type 1 reverse transcriptase (Human immunodeficiency virus 1, UniProt Q72547). Description: Inhibition of HIV1 reverse transcriptase.
The subject of data set [3] is Human immunodeficiency virus 1. Nature of the data set: Antiviral activity against HIV1 3B in human MT4 cells by MTT assay. The following applies: for EC50: Human immunodeficiency virus 1, 3B.
A short description of data set [4]: Cytotoxicity against human CEM-SS cells by MTT assay. It counts as cell-based.
The nature of data set [5]: Cytotoxicity against human MT4 cells by MTT assay. Format: cell-based.
In data set [6] the test system is Human immunodeficiency virus 2. Description: Antiviral activity against HIV2 ROD in human MT4 cells by MTT assay. The following applies: for EC50: Human immunodeficiency virus 2, ROD.
The subject of data set [7] is Human immunodeficiency virus 1. Description: Antiviral activity against HIV1 RF in human CEM-SS cells by XTT assay. The following applies: for EC50: Human immunodeficiency virus 1, RF. Format: functional, organism-based.
The subject of data set [8] is Human immunodeficiency virus 1. Nature of the data set: Antiviral activity against HIV1 with RT K103N mutation. It counts as functional, organism-based. A digest of the protocol: (§1)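 Cytoprotection assay in CEM-SS cells infected with HIV-1 strains engineered to carry the NNRTI-resistance RT mutation (K103N or Y181C). Activity is expressed as the EC50 for protection of the cells from virus-induced cytopathic effect.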

Data set [9] deals with Human immunodeficiency virus 1. Description: Antiviral activity against HIV1 with RT Y181C mutation. It counts as functional, organism-based. A digest of the protocol: as §1

In the case of `COC(=O)c1cc(C(=CCCc2nnn(C)n2)c2cc(C)c(OC)c(C(=O)OC)c2)cc(C)c1OC`, in [1], the half-life was determined as 24 min. Further, the IC50 in data set [2] was 53 µM. Besides, the result in [3], in [6] and in data set [7] was inactive. For the same compound, the CC50 in [4] was found to be 9.6 µM; in [5], 5 µM.
`COC(=O)c1cc(C(=CCCc2nnc(C)o2)c2cc(C)c(OC)c(C(=O)SC)c2)cc(C)c1OC` yielded a half-life in data set [1] of 78 min. This compound also displayed an IC50 in data set [2] of 32 µM. The result in data set [3], in data set [6] and in data set [7] was inactive. The CC50 in [4] was determined as 13 µM; in [5], 3.9 µM.
In the case of `COc1c(C)cc(/C(=C\CCc2nnc(C)o2)c2ccc3oncc3c2)cc1C(=O)SC`, the EC50 is over 50 µM in [8], over 100 µM in data set [9] and 2.6 µM in data set [7]. For the same compound, the IC50 in [2] was found to be 7.7 µM. Also, the CC50 in [4] turned out to be 38 µM.
In data set [1], `COC(=O)c1cc(/C(=C\CCc2nnc(C)o2)c2ccc(C#N)cc2)cc(C)c1OC` showed a half-life of 45 min. Besides, the IC50 in [2] turned out to be 24 µM. For the same compound, the EC50 was determined as 2 µM in [3] and 3 µM in data set [7]. Besides, the results for the CC50 in data set [4] and in [5] were 28 µM and 16 µM, respectively. For the same compound, the result in [6] was inactive.
Turning to `COc1c(C)cc(/C(=C\CCc2nnc(C)o2)c2cc(C)c3on(C)c(=O)c3c2)cc1C(=O)SC`, the EC50 was over 50 µM in data set [8], over 100 µM in [9], 3.7 µM in [3] and 6.4 µM in [7]. The same compound came in with an IC50 in [2] of 9.2 µM. In addition, the CC50 in [4] was 18 µM; in data set [5], 19 µM. Besides, the outcome in data set [6] was inactive.
Turning to `COC(=O)c1cc(/C(=C/CCc2nnc(C)o2)c2cc(C)c3oc(=O)n(C)c3c2)cc(C)c1OC`, the EC50 is over 50 µM in [8], over 100 µM in data set [9], 0.44 µM in data set [3] and 0.43 µM in [7]. Also, 1 µM corresponded to half-maximal inhibition in data set [2] (IC50). Besides, the CC50 in data set [4] is 3.2 µM; in [5] it was 13 µM. In addition, the result in data set [6] was inactive.
With `COc1c(C)cc(/C(=C/CCCc2nnc(C)o2)c2cccc(C#N)c2)cc1C(=O)SC`, the IC50 in data set [2] is 7.7 µM. Also, the outcome in data set [3], in data set [6] and in data set [7] was inactive. Also, the results for the CC50 in data set [4] and in [5] were 7.2 µM and 8.2 µM, respectively.
In the case of `COc1c(C)cc(/C(=C/CCc2nnc(C)o2)c2cccc(C#N)c2)cc1C(=O)SC`, in [2], the IC50 was determined as 55 µM. The outcome in [3], in data set [6] and in data set [7] was inactive. Moreover, the figures for the CC50 in data set [4] and in data set [5] were 1.3 µM and 3.8 µM, respectively.
In data set [5], `Cc1ccnc2c1NC(=O)c1cccnc1N2C1CC1` [NEVIRAPINE] returned a CC50 of 15 µM. The outcome in [6] was inactive. In data set [7], this compound gave an EC50 of 0.015 µM.
`COc1c(C)cc(/C(=C/CCc2nnc(C)o2)c2cc(C)c3onc(OC)c3c2)cc1C(=O)SC`: inhibition in data set [2] was half-maximal at 33 µM (IC50). For the same compound, the result in data set [3], in [6] and in [7] was inactive. Besides, the figures for the CC50 in data set [4] and in [5] were 1.2 µM and 1.6 µM, respectively.
Consider `COC(=O)c1cc(C(=CCCc2nnn(C)n2)c2cc(C)c(OC)c(C(=O)SC)c2)cc(C)c1OC`, for which the IC50 in [2] was determined as 95 µM. Also, the result in data set [3], in data set [6] and in [7] was inactive. The CC50 was 1.6 µM in data set [4] and 1.4 µM in data set [5].
In data set [2], `COc1c(C)cc(C(=CCCc2nnc(C)o2)c2cc(C)c(OC)c(C(=O)SC)c2)cc1C(=O)SC` had an IC50 of over 100 µM. Further, the outcome in data set [3], in data set [6] and in data set [7] was inactive. Also, the CC50 came out at 8.1 µM in [4] and 5.9 µM in data set [5].
`COc1c(C)cc(/C(=C\CCCc2nnc(C)o2)c2cc(C)c3on(C)c(=O)c3c2)cc1C(=O)SC` came in with an IC50 in data set [2] of over 100 µM. For the same compound, the EC50 in [3] came out at 0.76 µM; in data set [7], 0.97 µM. In addition, the CC50 in data set [4] amounted to 6 µM; in data set [5], 9.9 µM. Further, in data set [6], the result was inactive.
In the case of `COc1c(C)cc(C(=CCCc2nnn(C)n2)c2cc(C)c(OC)c(C(=O)SC)c2)cc1C(=O)SC`, half-maximal inhibition in data set [2] (IC50) required 67 µM. For the same compound, the outcome in data set [3] and in data set [6] was inactive. Besides, the CC50 is 33 µM in data set [4] and 7 µM in data set [5].
Consider `COc1c(C)cc(/C(=C/CCc2nnc(C)o2)c2cc(C)c3oc(=O)n(C)c3c2)cc1C(=O)SC`, for which the IC50 in data set [2] was 90 µM. In addition, the result in [3] and in data set [7] was inactive. Further, the CC50 in data set [4] came to 6.6 µM; in data set [5], 14 µM. Moreover, a half-maximal effect in data set [6] (EC50) was put at 5.9 µM.
For the compound `COc1c(C)cc(/C(=C/CCc2nnc(C)o2)c2ccc(C#N)cc2)cc1C(=O)SC`, the IC50 in data set [2] was 48 µM. In addition, the result in [3], in data set [6] and in [7] was inactive. Further, the CC50 in [4] came to 1.2 µM; in data set [5], 3.2 µM.
On to `COC(=O)CCC/C=C(\c1cc(C)c(OC)c(C(=O)OC)c1)c1cc(C)c2oc(=O)n(C)c2c1`, for which the outcome in data set [6] was inactive.
In the case of `COc1c(C)cc(/C(=C\CCc2nnc(C)o2)c2cccc(C#N)c2)cc1C(=O)SC`, the half-life in data set [1] was determined as 221 min. In [2], the IC50 amounted to 9.3 µM. The same compound showed an EC50 in data set [3] of 1.4 µM. In addition, the CC50 worked out at 2.7 µM in [4] and 8.4 µM in data set [5]. The outcome in data set [6] and in [7] was inactive.
Turning to `COc1c(C)cc(/C(=C/CCCc2nnc(C)o2)c2cc(C)c3onc(OC)c3c2)cc1C(=O)SC`, the values for the EC50 in data set [8] and in [9] were over 50 µM and over 100 µM, respectively. In data set [2], this compound registered an IC50 of 5.2 µM. Moreover, the outcome in [3], in data set [6] and in data set [7] was inactive. Besides, the CC50 in data set [4] was found to be 0.78 µM; in data set [5], 1.1 µM.
Consider `COc1c(C)cc(/C(=C/CCc2nnc(C)o2)c2cc(C)c3on(C)c(=O)c3c2)cc1C(=O)SC`, for which the IC50 in [2] is over 100 µM. Also, the result in data set [3], in data set [6] and in data set [7] was inactive. In addition, the figures for the CC50 in data set [4] and in [5] were 17 µM and 37 µM, respectively.
In [1], `COC(=O)CCCC=C(c1cc(Cl)c(OC)c(C(=O)OC)c1)c1cc(Cl)c(OC)c(C(=O)OC)c1` had a half-life of 5.8 min. Moreover, the CC50 came to 32 µM in data set [4] and 160 µM in data set [5]. Moreover, the EC50 in data set [6] worked out at 25 µM; in data set [7], 0.01 µM.
As to `COC(=O)CCCC=C(c1cc(Br)c(OC)c(C(=O)OC)c1)c1cc(Br)c(OC)c(C(=O)OC)c1`, the half-life in data set [1] is 6.2 min. In addition, the CC50 in [4] was 13 µM; in data set [5], 91 µM. For the same compound, the outcome in data set [6] was inactive.
Consider `COc1c(C)cc(/C(=C\CCc2nnc(C)o2)c2ccc(C#N)cc2)cc1C(=O)SC`, for which the EC50 in [8] is over 50 µM; in data set [9], over 100 µM; in data set [3], 3.2 µM; in [7], 2.1 µM. The IC50 in data set [2] was 6.3 µM. The CC50 in data set [4] turned out to be 5.5 µM; in data set [5] it was 45 µM. Moreover, in data set [6], the outcome was inactive.
`COc1c(C)cc(/C(=C/CCCc2nnc(C)o2)c2cc(C)c3on(C)c(=O)c3c2)cc1C(=O)SC` registered an IC50 in data set [2] of over 100 µM. In addition, the result in [3], in data set [6] and in data set [7] was inactive. Further, the results for the CC50 in data set [4] and in data set [5] were 12 µM and 25 µM, respectively.
`COC(=O)c1cc(C(=CCCc2nnc(C)o2)c2cc(C)c(OC)c(C(=O)OC)c2)cc(C)c1OC` showed a half-life in [1] of 3.3 min. The compound also came in with an IC50 in [2] of 71 µM. Further, the CC50 in data set [4] came out at 40 µM; in data set [5] it was 37 µM. The outcome in [6] was inactive.
In data set [5], `O=C1Nc2ccc(Cl)cc2C(C#CC2CC2)(C(F)(F)F)O1` (single isomer, unassigned) [EFAVIRENZ] gave a CC50 of 6 µM. Further, in data set [6], the result was inactive.
In turn, `COc1c(C)cc(/C(=C/CCCc2nnc(C)o2)c2cc(C)c3oc(=O)n(C)c3c2)cc1C(=O)SC` registered an IC50 in data set [2] of 36 µM. Further, the outcome in data set [3], in data set [6] and in data set [7] was inactive. The CC50 in [4] turned out to be 5.5 µM; in [5], 7.7 µM.
`COC(=O)CCC/C=C(\c1cc(C)c(OC)c(C(=O)OC)c1)c1cc(C)c2onc(OC)c2c1` gave an IC50 in data set [2] of 0.91 µM.
Compound `COC(=O)c1cc(/C(=C\CCc2nnn(C)n2)c2cccc(C#N)c2)cc(C)c1OC` yielded a half-life in data set [1] of 42 min. In data set [2], this compound showed an IC50 of 7.7 µM. Besides, the EC50 in [3] came to 1.5 µM; in data set [7], 2.4 µM. For the same compound, the cytotoxic concentration (CC50) in data set [4] stood at 7.4 µM; in data set [5], 34 µM. For the same compound, the outcome in data set [6] was inactive.
